Laboratory results reported in the EternaBench riboswitch data.

Tests used:
MS2 coat protein [1] = assay: apparent Kd, MS2 coat protein; higher = weaker binding; RNA-MaP array; tryptophan 2.4 mM where present
Outline: (§1)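 On Illumina sequencing-chip clusters, designs were transcribed by stalled E. coli RNA polymerase and titrated with SNAP-549-labelled MS2 coat protein (0.7 or 1.5 nM, doubling to 3 µM), without and then with constant ligand, in 100 mM Tris-HCl pH 7.5, 80 mM KCl, 4 mM MgCl2, BSA, DTT, yeast tRNA and Tween-20. Apparent Kd is the median of filtered per-cluster curve fits to green signal normalised to red-channel RNA signal and control-cluster median Fmax.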

MS2 coat protein [2] = assay: apparent Kd, MS2 coat protein; higher = weaker binding; RNA-MaP array; theophylline 2 mM where present
Outline: as §1

[3] = designed as: OFF switch for tryptophan, no ligand
[4] = ligand present: tryptophan, designed as: OFF switch for tryptophan
[5] = designed as: ON switch for theophylline, no ligand
[6] = ligand present: theophylline, designed as: ON switch for theophylline
[7] = designed as: OFF switch for theophylline, no ligand
[8] = ligand present: theophylline, designed as: OFF switch for theophylline

Row | Sequence | apparent Kd (MS2 coat protein [1]; [3]) [nM] | apparent Kd (MS2 coat protein [1]; [4]) [nM] | apparent Kd (MS2 coat protein [2]; [7]) [nM] | apparent Kd (MS2 coat protein [2]; [8]) [nM] | other results
1 | UUGCCCAGUACGGCCGCCACUGUGUGCAGGGAGCCCAGGUCCACAUGAGGAUCACCCAUGUACAACAGGACCGGGUACUUGCAAU | 9.36 | 10.6 |  |  | 
2 | GACUAUAUGAUAUGUCAGAAAUCCUCGAAACGAGGACCGGUACGGCCGCCACUCGAGUGAUAAACAUGAGGAUCACCCAUGUAAA | 22.5 | 51.9 |  |  | 
3 | CAAAGUUCGUCUCUGGUCCUCUAAUCGGCUCGAGGACCGGUACGGCCGCCACUCGCCCGACAUGAGGAUCACCCAUGUCUGUAAA | 13.2 | 10.9 |  |  | 
4 | GUGCCGCAUUCACAUGAGGAUCACCCAUGUCGAGGACCGGUACGGCCGCCACUCGACGUGCUUACAGGUCCUUUACGGCCCAAUA | 38.1 | 18.8 |  |  | 
5 | AAGACAUGAGGAUCACCCAUGUCGUCUACACGAGGACCGGUACGGCCGCCACUCGUUUGCCAAUGAGCGCAUGCGGCCUGGGUAU | 13.3 | 24.1 |  |  | 
6 | UUCACAUGGUAUGAAUAUACAUAUAAGAAACGAGGACCGGUACGGCCGCCACUCGUGCCGGAAACAUGAGGAUCACCCAUGUGUU | 63.5 | 58.5 |  |  | 
7 | AGCCACUCGAGUGAUCCUCACGAGUGGCAACGAGGACCGGUACGGCCGCCACUCGAAUAAACAUGAGGAUCACCCAUGUAAUAAU |  |  |  |  | apparent Kd (MS2 coat protein [1]; designed as: ON switch for tryptophan, no ligand): 70.5 nM; apparent Kd (MS2 coat protein [1]; ligand present: tryptophan, designed as: ON switch for tryptophan): 49.1 nM
8 | AUAAAUAAUAAAUAAAAUAAAGUGGGUGAACGAGGACCGGUACGGCCGCCACUCGGACAUGAGGAUCACCCAUGUCCAUGUGAAA | 17.2 | 51.2 |  |  | 
9 | GCUGUGAAGUCGGCCGCCACUGGUUAGUUUUACCUCAUGUAACAUGAGGAUCACCCAUGUAAUUUCAGGACCGGGACAACAGCAA | 278 | 852 |  |  | 
10 | GGCACAUAGUCGGCCGCCACUAGAUUUUAGUGGAAUAACAUGAGGAUCACCCAUGUAUUUGGGACUAGGACCGGGACUAUGUGCC | 32.8 | 22.2 |  |  | 
11 | ACAAGUCCUCAUGAUACCAGCGAUGAGACAAAGUCUCAACAUGAGGAUCACCCAUGUACUCGCCCUUGGCAGCAUACGGUUUUUG |  |  |  |  | apparent Kd (MS2 coat protein [2]; [5]): 415 nM; apparent Kd (MS2 coat protein [2]; [6]): 43.6 nM
12 | AGCAUACAUUCUGAUACCAGAGACAUGAGGAUCACCCAUGUCCGAUCGUCCUGCCUCAGACUCCCUUGGCAGCAGGAUGUGUGCU |  |  | 13.9 | 33.4 | 
13 | ACUACAAAGUAGUAUAUACGAAAGUAUAGACGAGGACCGGUACGGCCGCCACUCGGUACCGGAAACACAUGAGGAUCACCCAUGU | 20.6 | 17.6 |  |  | 
14 | UCUGGGUGCGCAAGGACCUGGAGUUGCGAUACCAGCACGGUAACGUGCCCUUGGCAGCGCACAUGAGGAUCACCCAUGUGGUGUU |  |  | 310 | 388 | 
15 | UCGCACAUGAGGAUCACCCAUGUACUAGAUACCAGUGACGCGGUGCACCCUUGGCAGCUGGUGCUGAGUGAUGGUUCCCUCGGCA |  |  | 119 | 143 | 
16 | AACAUGAGGAUCACCCAUGUAUUGGGUGAUACCAGCCUGAAUAAUGGCCCUUGGCAGCACCGCGCUAACUUUAUGUCUGCGAAAC |  |  |  |  | apparent Kd (MS2 coat protein [2]; [5]): 127 nM; apparent Kd (MS2 coat protein [2]; [6]): 138 nM
17 | UACUUGCUGACGGCCGCCACUAGUACAUGAGGAUCACCCAUGUACGGUCGCCCGGUGUGAUCCACUAGGACCGGGUCAGCAAGAU | 38.3 | 124 |  |  | 
18 | CUCGAGUUAUGAGAUACCAGACUAUAGUUUACAUGAGGAUCACCCAUGUUAUGGGUGGUGGUCCCUUGGCAGCUCAUAUGUUUAA |  |  | 60.1 | 284 | 
19 | ACAUGAGGAUCACCCAUGUUCCUCAUUGAUACCAGUGAAUUUAGACGCCCUUGGCAGCGAGUUUUUUUAUAAGAUGUUUUUUUUU |  |  | 545 | 1110 | 
20 | AUCGUACCUGAUGAUACCAGCAAUUGCUCGUAACAUGAGGAUCACCCAUGUGACCAGUGAUGCCCUUGGCAGCAUGAUCGGUGCA |  |  |  |  | apparent Kd (MS2 coat protein [2]; [5]): 53.8 nM; apparent Kd (MS2 coat protein [2]; [6]): 12.4 nM
21 | ACUUGGUGGUGAUCCCUGCCAAGAGGUGAUACCAGCAUCGAAAGAUGCCCUUGGCAGCACCAACAUGAGGAUCACCCAUGUAAUA |  |  |  |  | apparent Kd (MS2 coat protein [2]; [5]): 156 nM; apparent Kd (MS2 coat protein [2]; [6]): 157 nM
22 | GAUGAACUAUAUGAUACCAGACAACAUGAGGAUCACCCAUGUGAUUGUCGUCCUCUGCCUGUCCCUUGGCAGCGUAUAGUUUAUC |  |  | 33.8 | 229 | 
23 | AAGCUGCCAAGAACAUGGGUGAAAUGUGAUACCAGCUAGGAAACUAGCCCUUGGCAGCACAUGAGGAUCACCCAUGUAAUAAUAA |  |  | 352 | 93.7 | 
24 | UUAAAUGUGACGGAUACCAGCGUGUUGUAGAACAUGAGGAUCACCCAUGUAGUGAUCGAGCGCCCUUGGCAGCUGGUAUGUUUGA |  |  |  |  | apparent Kd (MS2 coat protein [2]; [5]): 180 nM; apparent Kd (MS2 coat protein [2]; [6]): 532 nM
25 | GAUGAUAUUGCAGAUACCAGACACAUGAGGAUCACCCAUGUCGCUGAGAUGCUGGAUCGUGUCCCUUGGCAGCUGCGAUAUCAUC |  |  | 55.1 | 402 | 
26 | GAGACAUGAGGAUCACCCAUGUUAGAUGAUACCAGUUAGAGAAGGAGCCCUUGGCAGCGUAAAUCUAGAGCCUAUGACGACAUGU |  |  |  |  | apparent Kd (MS2 coat protein [2]; [5]): 13.4 nM; apparent Kd (MS2 coat protein [2]; [6]): 14.2 nM
